What was measured:
Rattus norvegicus [1] = organism: Rattus norvegicus; experiment: In vitro anti-oxytocic potency was evaluated in the absence of Mg2+; assay type: functional; details: read-out: pA2 (converted)
Method in brief: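 Isolated rat uterus in medium containing no Mg2+. USP posterior pituitary reference standard used as agonist. In vitro pA2 values were derived as in Bankowski et al.; means ± SE.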

Rattus norvegicus [2] = organism: Rattus norvegicus; experiment: In vitro anti-oxytocic potency was evaluated in the presence of 0.5 mM of Mg2+; assay type: functional; details: read-out: pA2 (converted)
Method in brief: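 Isolated rat uterus in medium containing 0.5 mM Mg2+. USP posterior pituitary reference standard used as agonist. In vitro pA2 values were derived as in Bankowski et al.; means ± SE.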

Rattus norvegicus [3] = experiment: In vivo anti-vasopressor activity measured as the negative logarithm of the effective dose / the estimated volume of distribution (67 mL/kg); assay type: ADME, organism-based; details: read-out: pA2 (converted)
Method in brief: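 Rats treated with phenoxybenzamine under urethane anesthesia. Pressor responses to the USP posterior pituitary standard were given intravenously. Effective dose (nmol/kg) was interpolated on a log scale; means ± SE of at least four estimates. pA2 = −log(effective dose / 67 mL/kg).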

Rattus norvegicus [4] = experiment: In vivo antidiuretic activity in rats under ethanol anesthesia.; assay type: functional, Urine
Method in brief: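 Rats under ethanol anesthesia, with the USP posterior pituitary reference standard as reference. Agonistic activity is expressed in units per milligram.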

Row | SMILES | Kb (Rattus norvegicus [1]) [nM] | Kb (Rattus norvegicus [2]) [nM] | Kb (Rattus norvegicus [3]) [nM] | Activity (Rattus norvegicus [4]) [units/mg]
1 | CCOc1ccc(C[C@@H]2NC(=O)CC(C)(C)SSC[C@@H](C(=O)N3CCC[C@H]3C(=O)N[C@@H](CCCN=C(N)N)C(=O)NCC(N)=O)NC(=O)[C@H](CC(N)=O)NC(=O)[C@H](C(C)C)NC(=O)[C@H](Cc3ccccc3)NC2=O)cc1 [listing 1 of 2 here] | 2.29 | 21.9 | 8.51 | –
2 | CCOc1ccc(C[C@@H]2NC(=O)CC(C)(C)SSC[C@@H](C(=O)N3CCC[C@H]3C(=O)N[C@@H](CCCN=C(N)N)C(=O)NCC(N)=O)NC(=O)[C@H](CC(N)=O)NC(=O)[C@H](C(C)C)NC(=O)[C@H](Cc3ccccc3)NC2=O)cc1 [listing 2 of 2 here] | – | – | – | 0.62
3 | COc1ccc(C[C@@H]2NC(=O)CC(C)(C)SSC[C@@H](C(=O)N3CCC[C@H]3C(=O)N[C@@H](CCCN=C(N)N)C(=O)NCC(N)=O)NC(=O)[C@H](CC(N)=O)NC(=O)[C@H](C(C)C)NC(=O)[C@H](Cc3ccccc3)NC2=O)cc1 [listing 1 of 2 here] | 3.72 | 12.6 | 4.37 | –
4 | COc1ccc(C[C@@H]2NC(=O)CC(C)(C)SSC[C@@H](C(=O)N3CCC[C@H]3C(=O)N[C@@H](CCCN=C(N)N)C(=O)NCC(N)=O)NC(=O)[C@H](CC(N)=O)NC(=O)[C@H](C(C)C)NC(=O)[C@H](Cc3ccccc3)NC2=O)cc1 [listing 2 of 2 here] | – | – | – | 2.9
5 | CCOc1ccc(C[C@@H]2NC(=O)CC(C)(C)SSC[C@@H](C(=O)N3CCC[C@H]3C(=O)N[C@H](CCCN=C(N)N)C(=O)NCC(N)=O)NC(=O)[C@H](CC(N)=O)NC(=O)[C@H](C(C)C)NC(=O)[C@H](Cc3ccccc3)NC2=O)cc1 [listing 1 of 2 here] | 15.1 | 26.9 | 3.47 | –
6 | CCOc1ccc(C[C@@H]2NC(=O)CC(C)(C)SSC[C@@H](C(=O)N3CCC[C@H]3C(=O)N[C@H](CCCN=C(N)N)C(=O)NCC(N)=O)NC(=O)[C@H](CC(N)=O)NC(=O)[C@H](C(C)C)NC(=O)[C@H](Cc3ccccc3)NC2=O)cc1 [listing 2 of 2 here] | – | – | – | 0.2
7 | CCOc1ccc(C[C@@H]2NC(=O)CC(CC)(CC)SSC[C@@H](C(=O)N3CCC[C@H]3C(=O)N[C@H](CCCN=C(N)N)C(=O)NCC(N)=O)NC(=O)[C@H](CC(N)=O)NC(=O)[C@H](C(C)C)NC(=O)[C@H](Cc3ccccc3)NC2=O)cc1 [listing 1 of 2 here] | 10.5 | 12.9 | 6.46 | –
8 | CCOc1ccc(C[C@@H]2NC(=O)CC(CC)(CC)SSC[C@@H](C(=O)N3CCC[C@H]3C(=O)N[C@H](CCCN=C(N)N)C(=O)NCC(N)=O)NC(=O)[C@H](CC(N)=O)NC(=O)[C@H](C(C)C)NC(=O)[C@H](Cc3ccccc3)NC2=O)cc1 [listing 2 of 2 here] | – | – | – | 0.07
9 | CCC1(CC)CC(=O)N[C@@H](Cc2ccc(OC)cc2)C(=O)N[C@@H](Cc2ccccc2)C(=O)N[C@@H](C(C)C)C(=O)N[C@@H](CC(N)=O)C(=O)N[C@H](C(=O)N2CCC[C@H]2C(=O)N[C@H](CCCN=C(N)N)C(=O)NCC(N)=O)CSS1 [listing 1 of 2 here] | 18.6 | 11.7 | 4.47 | –
10 | CCC1(CC)CC(=O)N[C@@H](Cc2ccc(OC)cc2)C(=O)N[C@@H](Cc2ccccc2)C(=O)N[C@@H](C(C)C)C(=O)N[C@@H](CC(N)=O)C(=O)N[C@H](C(=O)N2CCC[C@H]2C(=O)N[C@H](CCCN=C(N)N)C(=O)NCC(N)=O)CSS1 [listing 2 of 2 here] | – | – | – | 0.11
11 | CCOc1ccc(C[C@@H]2NC(=O)CC(CC)(CC)SSC[C@@H](C(=O)N3CCC[C@H]3C(=O)N[C@@H](CCCN=C(N)N)C(=O)NCC(N)=O)NC(=O)[C@H](CC(N)=O)NC(=O)[C@H](CCC(N)=O)NC(=O)[C@H](Cc3ccccc3)NC2=O)cc1 [listing 1 of 2 here] | 3.72 | 10 | 3.47 | –
12 | CCOc1ccc(C[C@@H]2NC(=O)CC(CC)(CC)SSC[C@@H](C(=O)N3CCC[C@H]3C(=O)N[C@@H](CCCN=C(N)N)C(=O)NCC(N)=O)NC(=O)[C@H](CC(N)=O)NC(=O)[C@H](CCC(N)=O)NC(=O)[C@H](Cc3ccccc3)NC2=O)cc1 [listing 2 of 2 here] | – | – | – | 0.035
13 | COc1ccc(C[C@@H]2NC(=O)CC(C)(C)SSC[C@@H](C(=O)N3CCC[C@H]3C(=O)N[C@H](CCCN=C(N)N)C(=O)NCC(N)=O)NC(=O)[C@H](CC(N)=O)NC(=O)[C@H](CCC(N)=O)NC(=O)[C@H](Cc3ccccc3)NC2=O)cc1 | 24.5 | 57.5 | 11 | 3.5
14 | CCOc1ccc(C[C@@H]2NC(=O)CC(C)(C)SSC[C@@H](C(=O)N3CCC[C@H]3C(=O)N[C@@H](CCCN=C(N)N)C(=O)NCC(N)=O)NC(=O)[C@H](CC(N)=O)NC(=O)[C@H](CCC(N)=O)NC(=O)[C@H](Cc3ccccc3)NC2=O)cc1 [listing 1 of 2 here] | 7.59 | 44.7 | 3.98 | –
15 | CCOc1ccc(C[C@@H]2NC(=O)CC(C)(C)SSC[C@@H](C(=O)N3CCC[C@H]3C(=O)N[C@@H](CCCN=C(N)N)C(=O)NCC(N)=O)NC(=O)[C@H](CC(N)=O)NC(=O)[C@H](CCC(N)=O)NC(=O)[C@H](Cc3ccccc3)NC2=O)cc1 [listing 2 of 2 here] | – | – | – | 0.59
16 | COc1ccc(C[C@@H]2NC(=O)CC(C)(C)SSC[C@@H](C(=O)N3CCC[C@H]3C(=O)N[C@H](CCCN=C(N)N)C(=O)NCC(N)=O)NC(=O)[C@H](CC(N)=O)NC(=O)[C@H](C(C)C)NC(=O)[C@H](Cc3ccccc3)NC2=O)cc1 [listing 1 of 2 here] | 31.6 | 21.4 | 14.5 | –

Row | SMILES | Kb (Rattus norvegicus [1]) [nM] | Kb (Rattus norvegicus [2]) [nM] | Kb (Rattus norvegicus [3]) [nM] | Activity (Rattus norvegicus [4]) [units/mg]
17 | COc1ccc(C[C@@H]2NC(=O)CC(C)(C)SSC[C@@H](C(=O)N3CCC[C@H]3C(=O)N[C@H](CCCN=C(N)N)C(=O)NCC(N)=O)NC(=O)[C@H](CC(N)=O)NC(=O)[C@H](C(C)C)NC(=O)[C@H](Cc3ccccc3)NC2=O)cc1 [listing 2 of 2 here] | – | – | – | 3.2
18 | CCOc1ccc(C[C@@H]2NC(=O)CC(CC)(CC)SSC[C@@H](C(=O)N3CCC[C@H]3C(=O)N[C@@H](CCCN=C(N)N)C(=O)NCC(N)=O)NC(=O)[C@H](CC(N)=O)NC(=O)[C@H](C(C)C)NC(=O)[C@H](Cc3ccccc3)NC2=O)cc1 [listing 1 of 2 here] | 7.41 | 37.2 | 3.8 | –
19 | CCOc1ccc(C[C@@H]2NC(=O)CC(CC)(CC)SSC[C@@H](C(=O)N3CCC[C@H]3C(=O)N[C@@H](CCCN=C(N)N)C(=O)NCC(N)=O)NC(=O)[C@H](CC(N)=O)NC(=O)[C@H](C(C)C)NC(=O)[C@H](Cc3ccccc3)NC2=O)cc1 [listing 2 of 2 here] | – | – | – | 0.1
20 | CCC1(CC)CC(=O)N[C@@H](Cc2ccc(OC)cc2)C(=O)N[C@@H](Cc2ccccc2)C(=O)N[C@@H](C(C)C)C(=O)N[C@@H](CC(N)=O)C(=O)N[C@H](C(=O)N2CCC[C@H]2C(=O)N[C@@H](CCCN=C(N)N)C(=O)NCC(N)=O)CSS1 [listing 1 of 2 here] | 2.57 | 11.7 | 5.13 | –
21 | CCC1(CC)CC(=O)N[C@@H](Cc2ccc(OC)cc2)C(=O)N[C@@H](Cc2ccccc2)C(=O)N[C@@H](C(C)C)C(=O)N[C@@H](CC(N)=O)C(=O)N[C@H](C(=O)N2CCC[C@H]2C(=O)N[C@@H](CCCN=C(N)N)C(=O)NCC(N)=O)CSS1 [listing 2 of 2 here] | – | – | – | 0.24
22 | CCOc1ccc(C[C@@H]2NC(=O)CC(CC)(CC)SSC[C@@H](C(=O)N3CCC[C@H]3C(=O)N[C@H](CCCN=C(N)N)C(=O)NCC(N)=O)NC(=O)[C@H](CC(N)=O)NC(=O)[C@H](CCC(N)=O)NC(=O)[C@H](Cc3ccccc3)NC2=O)cc1 [listing 1 of 2 here] | 70.8 | 28.8 | 4.68 | –
23 | CCOc1ccc(C[C@@H]2NC(=O)CC(CC)(CC)SSC[C@@H](C(=O)N3CCC[C@H]3C(=O)N[C@H](CCCN=C(N)N)C(=O)NCC(N)=O)NC(=O)[C@H](CC(N)=O)NC(=O)[C@H](CCC(N)=O)NC(=O)[C@H](Cc3ccccc3)NC2=O)cc1 [listing 2 of 2 here] | – | – | – | 0.0003
24 | CCC1(CC)CC(=O)N[C@@H](Cc2ccc(OC)cc2)C(=O)N[C@@H](Cc2ccccc2)C(=O)N[C@@H](CCC(N)=O)C(=O)N[C@@H](CC(N)=O)C(=O)N[C@H](C(=O)N2CCC[C@H]2C(=O)N[C@@H](CCCN=C(N)N)C(=O)NCC(N)=O)CSS1 [listing 1 of 2 here] | 11 | 6.46 | 2.95 | –
25 | CCC1(CC)CC(=O)N[C@@H](Cc2ccc(OC)cc2)C(=O)N[C@@H](Cc2ccccc2)C(=O)N[C@@H](CCC(N)=O)C(=O)N[C@@H](CC(N)=O)C(=O)N[C@H](C(=O)N2CCC[C@H]2C(=O)N[C@@H](CCCN=C(N)N)C(=O)NCC(N)=O)CSS1 [listing 2 of 2 here] | – | – | – | 0.066
26 | COc1ccc(C[C@@H]2NC(=O)CC3(CCCCC3)SSC[C@@H](C(=O)N3CCC[C@H]3C(=O)N[C@H](CCCN=C(N)N)C(=O)NCC(N)=O)NC(=O)[C@H](CC(N)=O)NC(=O)[C@H](CCC(N)=O)NC(=O)[C@H](Cc3ccccc3)NC2=O)cc1 | 7.41 | 57.5 | 2.4 | 0.31
27 | CCC1(CC)CC(=O)N[C@@H](Cc2ccc(OC)cc2)C(=O)N[C@@H](Cc2ccccc2)C(=O)N[C@@H](CCC(N)=O)C(=O)N[C@@H](CC(N)=O)C(=O)N[C@H](C(=O)N2CCC[C@H]2C(=O)NC(CCCN=C(N)N)C(=O)NCC(N)=O)CSS1 (stereo in doubt) [listing 1 of 2 here] | 19.1 | 7.94 | 2.69 | –
28 | CCC1(CC)CC(=O)N[C@@H](Cc2ccc(OC)cc2)C(=O)N[C@@H](Cc2ccccc2)C(=O)N[C@@H](CCC(N)=O)C(=O)N[C@@H](CC(N)=O)C(=O)N[C@H](C(=O)N2CCC[C@H]2C(=O)NC(CCCN=C(N)N)C(=O)NCC(N)=O)CSS1 (stereo in doubt) [listing 2 of 2 here] | – | – | – | 0.019
29 | COc1ccc(C[C@@H]2NC(=O)CC(C)(C)SSC[C@@H](C(=O)N3CCC[C@H]3C(=O)NC(CCCN=C(N)N)C(=O)NCC(N)=O)NC(=O)[C@H](CC(N)=O)NC(=O)[C@H](CCC(N)=O)NC(=O)[C@H](Cc3ccccc3)NC2=O)cc1 (stereo in doubt) | 17 | 43.7 | 4.9 | 0.46
30 | CCOc1ccc(C[C@@H]2NC(=O)CC(C)(C)SSC[C@@H](C(=O)N3CCC[C@H]3C(=O)NC(CCCN=C(N)N)C(=O)NCC(N)=O)NC(=O)[C@H](CC(N)=O)NC(=O)[C@H](CCC(N)=O)NC(=O)[C@H](Cc3ccccc3)NC2=O)cc1 (stereo in doubt) [listing 1 of 2 here] | 14.1 | 38.9 | 5.37 | –
31 | CCOc1ccc(C[C@@H]2NC(=O)CC(C)(C)SSC[C@@H](C(=O)N3CCC[C@H]3C(=O)NC(CCCN=C(N)N)C(=O)NCC(N)=O)NC(=O)[C@H](CC(N)=O)NC(=O)[C@H](CCC(N)=O)NC(=O)[C@H](Cc3ccccc3)NC2=O)cc1 (stereo in doubt) [listing 2 of 2 here] | – | – | – | 0.23

Reference: ChEMBL document CHEMBL1122821, “Synthesis and some pharmacological properties of 18 potent O-alkyltyrosine-substituted antagonists of the vasopressor responses to arginine-vasopressin” (J Med Chem, 1985)
